# Active and inactive are the calls of the source.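 Rule for the calls, unless noted: active = viability at or below 10% of carrier control in both of two separate runs; inconclusive = viability at or below 10% in only one of the two runs; inactive = the rest.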
# Experiments:
# [1] = reducers of endogenous Her2 protein level, primary screen, SKBR3 breast tumor cells, AlphaScreen, ATP viability (AID 461;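 active = Her2 level under about 52% in both replicate screens, with viability over 70% of control, limit read from the data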;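 for Her2 level: lower value means less Her2 protein in the cells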;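 for viability: percent of carrier control wells set as 100% viability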); details: 18-24 h, measured here: SKBR3 viability, ATP luminescence, at 10 µM
# [2] = target: Receptor tyrosine-protein kinase erbB-2 (Homo sapiens) (UniProt P04626); assay: as above; details: 18-24 h, at 10 µM, stronger effect = lower value
# Receptor tyrosine-protein kinase erbB-2 (Homo sapiens), sequence (P04626 whole entry, looked up): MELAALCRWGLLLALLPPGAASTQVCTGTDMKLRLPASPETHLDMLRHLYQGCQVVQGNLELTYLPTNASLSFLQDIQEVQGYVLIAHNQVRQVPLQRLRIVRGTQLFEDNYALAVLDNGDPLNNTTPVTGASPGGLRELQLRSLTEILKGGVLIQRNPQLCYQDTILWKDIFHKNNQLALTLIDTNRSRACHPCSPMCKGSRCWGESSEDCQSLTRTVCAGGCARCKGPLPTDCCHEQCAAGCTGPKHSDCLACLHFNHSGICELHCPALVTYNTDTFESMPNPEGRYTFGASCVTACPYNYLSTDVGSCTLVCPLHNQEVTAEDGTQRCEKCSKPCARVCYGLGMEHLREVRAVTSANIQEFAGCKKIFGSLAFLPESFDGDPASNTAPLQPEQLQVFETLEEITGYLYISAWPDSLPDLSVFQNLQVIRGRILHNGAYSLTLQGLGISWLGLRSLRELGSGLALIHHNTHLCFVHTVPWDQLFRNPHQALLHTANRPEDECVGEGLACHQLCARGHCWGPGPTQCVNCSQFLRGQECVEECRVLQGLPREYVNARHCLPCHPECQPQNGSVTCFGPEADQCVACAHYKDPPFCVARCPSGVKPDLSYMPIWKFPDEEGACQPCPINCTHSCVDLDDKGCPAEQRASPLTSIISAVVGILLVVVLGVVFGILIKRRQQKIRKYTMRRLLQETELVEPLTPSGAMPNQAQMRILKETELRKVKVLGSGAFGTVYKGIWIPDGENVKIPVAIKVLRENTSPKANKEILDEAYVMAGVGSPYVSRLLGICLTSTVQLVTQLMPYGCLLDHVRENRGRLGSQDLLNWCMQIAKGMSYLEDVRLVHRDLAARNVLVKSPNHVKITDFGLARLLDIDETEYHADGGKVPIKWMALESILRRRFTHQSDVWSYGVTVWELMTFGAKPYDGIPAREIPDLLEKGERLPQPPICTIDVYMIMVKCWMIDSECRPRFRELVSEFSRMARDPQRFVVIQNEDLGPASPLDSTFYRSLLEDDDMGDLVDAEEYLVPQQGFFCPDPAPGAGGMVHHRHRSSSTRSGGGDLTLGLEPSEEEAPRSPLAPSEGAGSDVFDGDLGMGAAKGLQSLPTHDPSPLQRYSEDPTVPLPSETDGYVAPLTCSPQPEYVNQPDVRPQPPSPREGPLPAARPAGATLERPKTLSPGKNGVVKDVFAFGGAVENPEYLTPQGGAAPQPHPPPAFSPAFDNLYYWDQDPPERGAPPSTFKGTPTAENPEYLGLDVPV
# [3] = SK-BR-3 cell growth inhibitors, pilot screen, 24 h, human (AID 572); details: SK-BR-3 viability, CellTiter-Glo luminescence, at 10 µM, stronger effect = lower value;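 note: compound exposure lasted between 18 and 24 h rather than exactly 24 h; 100% = carrier-treated control wells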
# [4] = HUVEC growth inhibition – cell-based, human, primary screen (AID 575;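 active = viability at or below 30% in both replicate assays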;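 note: 100% = median of untreated cell wells with 0.1% DMSO on each plate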); details: HUVEC proliferation, CellTiter-Glo luminescence, 72 h; at 10 µM; stronger effect = lower value
# Summary of the method: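 Test system: primary human umbilical vein endothelial cells; medium: endothelial basal medium with 2% FBS plus growth supplements; dosing: 10 µM compound only; times: 72 h treatment at 37 °C; signal: CTG luminescence; read-out: % viability relative to median vehicle-well signal on each plate; control set: vehicle and MePR control wells; plate: 384-well, collagen-coated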
# [5] = growth inhibitors of H69AR lung tumor, primary screen, human, duplicate replicates (AID 580;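 active = viability at or under a set limit in both replicates, limit being median viability minus 3 SD, cut at about 48% in these data, passing the limit was not always enough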;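 note: 100% = mean luminescence of untreated wells and 0% = no signal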); details: H69AR lung tumor cells viability, ATP luminescence, 72 h; at 10 µM; stronger effect = lower value
# [6] = reversal of MRP1-mediated doxorubicin resistance, pilot screen, H69AR cells, doxorubicin co-treatment (AID 601;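 active = viability loss from added drug above about 55%, and viability with drug at most 40%, in both replicates, limit read from the data, passing the limit was not always enough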); details: CellTiter-Glo, 72 h, at 10 µM; for differential viability (reversal): stronger effect = higher value
# [7] = 384-well plate pilot, post-Golgi transport modulator project, inhibition of yeast transport mutant growth (AID 636; in the data active = inhibition above about 31%); details: absorbance 615 nm, about 18 h, stronger effect = higher value
# [8] = growth suppression of yeast trafficking mutant, preliminary HTS, modulators of trafficking downstream of Golgi apparatus project, 1536-format plate, OD 615 nm (AID 637; in the data active = inhibition above about 30%); details: yeast transport mutant growth, absorbance 615 nm, 18 h; stronger effect = higher value
# [9] = H69AR cells + 2 uM doxorubicin, measured here: viability with 2 uM doxorubicin, stronger effect = lower value
# [10] = H69AR cells, compound alone cytotoxicity
SMILES,viability [1] [%],Her2 level [2],viability [3],viability [4],viability [5],differential viability (reversal) ([6]; H69AR cells + 2 uM doxorubicin),"viability [6, 9] [%]","viability [6, 10] [%]",inhibition [7],inhibition [8]
CC(=O)OC1c2ccccc2C(=O)N1c1ccccc1C (stereo not given),100,106% (inactive),100% (inactive),99.9% (inactive),105% (inactive),14.2% (inactive),91.2,105,0.64% (inactive),0.83% (inactive)
CCOC(=O)CSC1=C(C#N)C(=O)NC(c2ccc(OC)c(OC)c2)S1 (stereo not given),104,99% (inactive),104% (inactive),74.6% (inactive),97.2% (inactive),-1.72% (inactive),99,97.2,-4.79% (inactive),0.16% (inactive)
Cc1ccc(Cc2c(C)nc3c(C(=O)O)cnn3c2C)cc1,93.5,114% (inactive),93.5% (inactive),85.5% (inactive),91.9% (inactive),-10.4% (inactive),102,91.9,-4.34% (inactive),-5.17% (inactive)
COc1ccc2oc(=O)c(C(=O)N3CCN(c4ccccc4F)CC3)cc2c1,97.5,95.5% (inactive),97.5% (inactive),108% (inactive),88.1% (inactive),-9.48% (inactive),97.6,88.1,-6.4% (inactive),-3.65% (inactive)
CCOC(=O)Nc1sc(=S)n(C)c1C,92.5,96% (inactive),92.5% (inactive),104% (inactive),98% (inactive),3.1% (inactive),94.9,98,-3.95% (inactive),0.16% (inactive)
COc1ccc(CNC(=O)CN(C(=O)c2ccc(CN3CCOCC3)o2)C2CCCC2)cc1,124,84.5% (inactive),124% (inactive),89% (inactive),93.1% (inactive),7.3% (inactive),85.8,93.1,-1.87% (inactive),0.98% (inactive)
CSc1ccc(S(=O)(=O)Nc2cccc(F)c2)cc1,96,76% (inactive),96% (inactive),97.7% (inactive),97.3% (inactive),-0.325% (inactive),97.6,97.3,-5.26% (inactive),-5.33% (inactive)
CCOC(=O)CSc1ncnc2c1cnn2-c1ccc(C)cc1,103,88.5% (inactive),103% (inactive),75% (inactive),90.6% (inactive),-0.755% (inactive),91.4,90.6,-6.4% (inactive),0.33% (inactive)
COC(C)(C)c1cc(C(C)(C)C)nc(N)n1,107,109% (inactive),107% (inactive),86.2% (inactive),89.9% (inactive),-1.34% (inactive),91.2,89.9,-2.08% (inactive),-4.75% (inactive)
O=C(COC(=O)C12CC3CC(CC(O)(C3)C1)C2)N1CCN(S(=O)(=O)c2ccc(Cl)cc2)CC1,87.5,85.5% (inactive),87.5% (inactive),107% (inactive),83.6% (inactive),-7.7% (inactive),91.3,83.6,-3.33% (inactive),-4.17% (inactive)
Cc1ccccc1N1C(N)=NC(N)=NC1(C)C,107,84% (inactive),107% (inactive),98.3% (inactive),90.6% (inactive),-0.97% (inactive),91.5,90.6,-3.9% (inactive),-3.17% (inactive)
O=S1(=O)CCC(NS(=O)(=O)/C=C/c2ccccc2)C1 (stereo not given),110,104% (inactive),110% (inactive),93.4% (inactive),99.2% (inactive),9.1% (inactive),90.1,99.2,-6.22% (inactive),-3.11% (inactive)
Cc1cc(C)nc(N2CCC(C(=O)NC3CCCCCC3)CC2)n1,92.5,99% (inactive),92.5% (inactive),111% (inactive),96.1% (inactive),1.6% (inactive),94.5,96.1,-4.8% (inactive),1.13% (inactive)
O=C(OCC(=O)N1CCc2ccccc21)C1=COCCO1,89.5,90% (inactive),89.5% (inactive),88.4% (inactive),86.1% (inactive),18.2% (inactive),67.9,86.1,-4.94% (inactive),-0.32% (inactive)
COc1cccc(OCc2nc3c4cnn(-c5ccccc5)c4ncn3n2)c1,97.5,99.5% (inactive),97.5% (inactive),80.1% (inactive),67.8% (inactive),-20.5% (inactive),88.3,67.8,-2.24% (inactive),3.44% (inactive)
Cc1ccc(CNC(=O)C2CCN(S(=O)(=O)c3c(C)noc3C)CC2)cc1,100,102% (inactive),100% (inactive),106% (inactive),104% (inactive),6.84% (inactive),97.4,104,-0.53% (inactive),-4.44% (inactive)

SMILES,viability [1] [%],Her2 level [2],viability [3],viability [4],viability [5],differential viability (reversal) ([6]; H69AR cells + 2 uM doxorubicin),"viability [6, 9] [%]","viability [6, 10] [%]",inhibition [7],inhibition [8]
COC(=O)Cc1c(C)nc2nc(-c3ccco3)[nH]n2c1=O,110,93% (inactive),110% (inactive),93.6% (inactive),98.7% (inactive),8.05% (inactive),90.6,98.7,-2.76% (inactive),-3.65% (inactive)
CN(CC(=O)N1CCN(c2ccc(F)cc2)CC1)S(=O)(=O)c1ccc(F)cc1,97,95.5% (inactive),97% (inactive),88.4% (inactive),86.6% (inactive),-7.95% (inactive),94.5,86.6,-6.18% (inactive),5.25% (inactive)
NC(=O)CSc1nnc(-c2cc3ccccc3o2)n1Cc1ccccc1,92.5,81.5% (inactive),92.5% (inactive),104% (inactive),90.3% (inactive),-1.59% (inactive),91.8,90.3,-6.05% (inactive),0.67% (inactive)
CC(=O)N1CCc2cc(S(=O)(=O)NCCC3=CCCCC3)ccc21,108,85% (inactive),108% (inactive),64% (inactive),91.1% (inactive),-7.85% (inactive),99,91.1,-3.29% (inactive),-2.22% (inactive)
CC(=O)CCc1c(C)[nH]c2ccccc2c1=O,88.5,118% (inactive),88.5% (inactive),99.1% (inactive),93.2% (inactive),0.225% (inactive),93,93.2,5.84% (inactive),13.1% (inactive)
CCOc1cc(NC(=O)c2ccco2)c(OCC)cc1NC(=O)CCC(=O)NCc1cccnc1,95.5,100% (inactive),95.5% (inactive),88.1% (inactive),86.1% (inactive),-4.71% (inactive),90.8,86.1,-1.43% (inactive),-4.17% (inactive)
COCCn1c(SCC(=O)c2ccccc2)nc2c(c1=O)SC(C)C2 (stereo not given),108,106% (inactive),108% (inactive),98.9% (inactive),79.7% (inactive),27.6% (inactive),52.1,79.7,-5.2% (inactive),3.44% (inactive)
CN(CC(=O)Nc1ccc2c(c1)OCCO2)S(=O)(=O)c1ccc(Br)s1,90.5,94.5% (inactive),90.5% (inactive),111% (inactive),83.3% (inactive),-10.7% (inactive),94,83.3,-2.63% (inactive),-10.8% (inactive)
COc1ccccc1C(=O)N1CCNC(=O)C1CC(=O)Nc1ccc(Cl)cc1 (stereo not given),97.5,89.5% (inactive),97.5% (inactive),99.6% (inactive),95.5% (inactive),-2.83% (inactive),98.3,95.5,1.71% (inactive),-2.74% (inactive)
CCCCn1nnnc1SCC(=O)Nc1cccc(C)n1,108,115% (inactive),108% (inactive),111% (inactive),113% (inactive),7.5% (inactive),105,113,2.3% (inactive),3.5% (inactive)
Cc1cccc(NC(=O)CC(C)(C)C)c1,110,90.5% (inactive),110% (inactive),92.4% (inactive),97.9% (inactive),2.31% (inactive),95.6,97.9,-6.53% (inactive),-5.08% (inactive)
Cn1c2c(c(=O)n(C)c1=O)CN(CCCN1CCOCC1)CN2,100,86.5% (inactive),100% (inactive),106% (inactive),108% (inactive),7.39% (inactive),101,108,-5.26% (inactive),-5.27% (inactive)
Cn1c(=O)c(-c2ccccc2)nn2c3ccccc3nc12,82.5,63.5% (inactive),82.5% (inactive),90.8% (inactive),90.8% (inactive),-0.73% (inactive),91.6,90.8,-7.03% (inactive),3% (inactive)
COCCN1C(=O)C(=O)/C(=C(/O)c2cccc(S(=O)(=O)N(C)C)c2)C12C(=O)N(C)c1ccccc12 (stereo not given),110,91.5% (inactive),110% (inactive),110% (inactive),99.5% (inactive),3.6% (inactive),95.9,99.5,-7.76% (inactive),-2.38% (inactive)
O=C(CN1CCCCCC1)OCCN=C1NS(=O)(=O)c2ccccc21,108,96.5% (inactive),108% (inactive),88.1% (inactive),113% (inactive),22.9% (inactive),89.8,113,-2.21% (inactive),-6.51% (inactive)
